Data as given in ChEMBL document CHEMBL1149444, “Discovery of imidazo[1,2-b][1,2,4]triazines as GABA(A) alpha2/3 subtype selective agonists for the treatment of anxiety” (J Med Chem, 2006).
Active and inactive are the calls of the source. The calls are words filed in the database; no cut-off is given here.

Legend:
[1] = target: GABA-A receptor; alpha-2/beta-3/gamma-2 (Homo sapiens) (UniProt P18507+P28472+P47869); experiment: Efficacy against recombinant human GABAA alpha2 receptor plus beta3gamma2 expressed in L(tk-) cells by whole cell patch clamp method relative to chlordiazepoxide; format: functional, cell-based
How it was run: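 Whole-cell patch clamp on L(tk-) cells stably expressing human alpha subunit plus beta3gamma2. GABA applied at an EC20-equivalent concentration. Modulation of that current measured across increasing test-compound concentrations. Efficacy is expressed relative to the maximal response to the full agonist chlordiazepoxide, set at 1.00.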

Mus musculus = experiment: Impairment in mouse rotarod assay upto 10 mg/kg, po; format: functional, organism-based; design: dose 10 mg/kg
How it was run: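 Mouse rotarod test for sedation or myorelaxation after oral dosing up to 10 mg/kg. n = 8 per group. Significance versus vehicle at p < 0.05.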

Rattus norvegicus = experiment: Sedation in rat chain pulling assay upto 10 mg/kg, po; format: functional, organism-based; design: dose 10 mg/kg
How it was run: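 Rat chain-pulling assay for sedation. Mean response rate recorded over a 60 min trial starting immediately after oral dosing up to 10 mg/kg. n = 11-12 per group. Significance versus vehicle at p < 0.01.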

[2] = target: T1, GABA-A receptor; alpha-1/beta-3/gamma-2 (Homo sapiens, UniProt P14867+P18507+P28472); experiment: Displacement of [3H]Ro 15-1788 from recombinant human GABAA alpha-1 receptor plus beta3gamma2 expressed in L(tk-) cells; format: cell-based
T1 sequence (P14867 whole entry): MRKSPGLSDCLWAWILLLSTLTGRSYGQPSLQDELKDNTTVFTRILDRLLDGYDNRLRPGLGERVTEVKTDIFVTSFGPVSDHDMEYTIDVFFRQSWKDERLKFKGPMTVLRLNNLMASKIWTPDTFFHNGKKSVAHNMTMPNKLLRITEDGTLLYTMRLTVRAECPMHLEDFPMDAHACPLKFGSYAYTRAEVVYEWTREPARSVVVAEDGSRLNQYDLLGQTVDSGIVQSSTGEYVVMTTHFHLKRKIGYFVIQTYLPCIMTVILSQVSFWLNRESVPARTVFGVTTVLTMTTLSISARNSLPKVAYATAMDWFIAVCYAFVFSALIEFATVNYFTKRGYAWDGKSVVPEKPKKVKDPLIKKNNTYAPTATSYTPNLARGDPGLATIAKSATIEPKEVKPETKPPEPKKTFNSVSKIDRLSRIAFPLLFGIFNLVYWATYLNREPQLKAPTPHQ
T1 sequence (P18507 whole entry): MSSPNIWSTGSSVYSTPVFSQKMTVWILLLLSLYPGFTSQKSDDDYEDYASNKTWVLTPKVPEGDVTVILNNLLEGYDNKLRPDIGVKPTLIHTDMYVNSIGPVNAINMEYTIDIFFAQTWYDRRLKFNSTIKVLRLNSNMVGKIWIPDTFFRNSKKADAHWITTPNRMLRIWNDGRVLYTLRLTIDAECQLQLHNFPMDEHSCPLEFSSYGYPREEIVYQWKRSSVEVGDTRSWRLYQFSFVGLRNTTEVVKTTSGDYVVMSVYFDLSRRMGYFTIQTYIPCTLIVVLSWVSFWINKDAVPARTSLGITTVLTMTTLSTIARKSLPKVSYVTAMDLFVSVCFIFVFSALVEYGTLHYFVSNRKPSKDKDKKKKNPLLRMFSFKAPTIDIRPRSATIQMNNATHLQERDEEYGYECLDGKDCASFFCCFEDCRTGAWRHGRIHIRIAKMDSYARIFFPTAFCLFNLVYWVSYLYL
T1 sequence (P28472 whole entry): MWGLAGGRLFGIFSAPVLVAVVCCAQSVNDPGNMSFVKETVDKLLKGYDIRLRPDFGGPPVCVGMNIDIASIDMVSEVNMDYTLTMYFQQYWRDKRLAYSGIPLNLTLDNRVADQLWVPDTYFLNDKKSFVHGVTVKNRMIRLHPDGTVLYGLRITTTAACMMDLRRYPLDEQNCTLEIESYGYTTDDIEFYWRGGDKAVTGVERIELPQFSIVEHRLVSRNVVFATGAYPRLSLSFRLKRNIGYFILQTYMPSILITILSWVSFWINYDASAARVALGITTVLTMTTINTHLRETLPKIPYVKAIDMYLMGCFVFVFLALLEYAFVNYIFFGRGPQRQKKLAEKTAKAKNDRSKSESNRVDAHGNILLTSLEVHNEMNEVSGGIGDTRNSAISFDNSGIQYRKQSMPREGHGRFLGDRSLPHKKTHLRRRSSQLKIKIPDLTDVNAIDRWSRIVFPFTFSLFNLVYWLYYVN

[3] = Half life in rat at 1 mg/kg, […] 1 mg/kg, po; format: ADME, organism-based; details: in vivo
How it was run: (§1)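 Rat pharmacokinetics after dosing at 1 mg/kg iv and 1 mg/kg po. Plasma clearance in mL/min/kg, half-life in h and volume of distribution in L/kg.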

[4] = Plasma clearance in rat at 1 mg/kg, iv or 1 mg/kg, po; format: ADME, organism-based; how it was run: as §1
[5] = target: GABA-A receptor; anion channel (Rattus norvegicus) (UniProt O09028+P15431+P18506+P18508+P19969+P20236+P23574+P23576+P28471+P28473+P30191+P62813+P63079+P63138+Q91ZM7+Q9ES14); experiment: Receptor occupancy by displacement of [3H]Ro 15-1788 binding from central Benzodiazepine receptor in rat at 0.3 mg/kg, po; format: organism-based; design: dose 0.3 mg/kg
How it was run: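 Central benzodiazepine receptor occupancy in rat after oral dosing, measured by displacement of [3H]Ro15-1788 binding. Plasma concentration was measured at the dose giving 50% occupancy.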

[6] = Oral bioavailability in rhesus at 1 mg/kg, iv or 1 mg/kg, po; format: ADME, organism-based, Macaca mulatta; details: rhesus monkey, in vivo
How it was run: (§2)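 Pharmacokinetics in rat, dog or rhesus after 1 mg/kg iv and 1 mg/kg po dosing. Plasma clearance (mL/min/kg), half-life (h), volume of distribution (L/kg) and oral bioavailability (%) were derived.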

Squirrel monkey = experiment: Sedation in squirrel monkey conditioned emotional response test at 10 mg/kg, po; format: functional, organism-based; design: dose 10 mg/kg; details: Saimiri sciureus
How it was run: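 Squirrel monkeys dosed po in 0.5% methyl cellulose vehicle. Anxiolysis was read as reversal of the suppression of lever pressing caused by a light cue signalling possible electric shock. Sedation was read as the rate of lever pressing for fruit juice reward on an RPI30 schedule. n = 10-11 per group, p < 0.05 versus vehicle.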

[7] = Plasma clearance in rhesus at 1 mg/kg, iv or 1 mg/kg, po; format: ADME, organism-based, Macaca mulatta; details: rhesus monkey; how it was run: as §2

Question: With `CC(C)(O)c1cnn2c(-c3ccc(F)c(-c4c(F)cccc4C#N)c3)cnc2n1` as the molecule, how does the Efficacy [1] read?
Answer: 0.38%

Question: What about the Activity (Mus musculus) of the same molecule?
Answer: inactive

Question: What about the Activity (Rattus norvegicus) of the same molecule?
Answer: inactive

Question: And the Ki [2]?
Answer: 0.73 nM

Question: And the half-life [3]?
Answer: 11 h

Question: What about the clearance [4] of the same molecule?
Answer: 2.4 mL/min/kg

Question: And the Activity [5]?
Answer: 50%

Question: What about the bioavailability [6] of the same molecule?
Answer: 29%

Question: And the Activity (Squirrel monkey)?
Answer: inactive

Question: And the clearance [7]?
Answer: 5.8 mL/min/kg
